Assays:
Beta-TC6 [1] = assay: Percentage insulin release in vitro in beta-TC6 cells; assay type: functional; conditions: Mus musculus
In short: (§1)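 βTC6 cells, 5 × 10⁴/well, grown 3 days in DMEM + 10% FCS, 11 mM glucose, 20 mM Hepes. Washed twice in NN buffer with 0.1% BSA, preincubated 60 min, then 3 h with 22 mM glucose, 0.1 mM IBMX and serial compound dilutions. Insulin in supernatant measured by in-house ELISA (guinea pig anti-insulin, rat insulin standard). Reference compound as positive control.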

Rattus norvegicus [2] = organism: Rattus norvegicus; assay: Inhibition of glucose-stimulated insulin release from Wistar rat islets; assay type: functional
In short: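 Isolated rat islets held overnight in RPMI, 10% FCS, 11 mM glucose, then 10 islets/well overnight in DMEM, 10% FCS, 3 mM glucose. Run like the βTC6 assay (60 min NN buffer preincubation, 3 h with 22 mM glucose and serial dilutions) without IBMX. Insulin by in-house ELISA.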

Rattus norvegicus [3] = organism: Rattus norvegicus; assay: Vasodilation effects on Wistar rat mesenteric arteries precontracted with phenylephrine; assay type: functional
[4] = Changes in potassium fluxes assessed in the glucose responsive insulin-producing murine cell line beta-TC3; assay type: functional, cell-based, Mus musculus
In short: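 βTC3 membrane potential read as DiBAC4(3) fluorescence at 0.01, 0.1, 1, 10 and 100 µM, four wells each. Signal normalized to each well's initial value and expressed as fractional fluorescence change over 45 min incubation. EC50 from four-parameter nonlinear fit; mean ± SEM of at least three independent experiments.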

Rattus norvegicus [5] = organism: Rattus norvegicus; assay: Reduction in plasma insulin in 30 min post-injection in rat; assay type: functional; parameters: concentration or dose not given beside the values
In short: (§2)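 Postprandial male Sprague–Dawley rats, 280–320 g, under Hypnorm/Dormicum at 37 °C. 3 mg/kg iv bolus over 20 s via jugular cannula (0.3 mg/kg for one compound), dissolved in 0.15% NaOH and saline. Blood taken every 5–10 min from 15 min pre- to 30 min postinjection. Plasma insulin by ELISA, as % reduction from pre-dose level. 2–4 animals.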

Rattus norvegicus [6] = organism: Rattus norvegicus; assay: Ability to relax phenylephrine-contracted rat aorta rings; assay type: functional
Rattus norvegicus [7] = organism: Rattus norvegicus; assay: Maximum change in MAP in rat; assay type: functional
In short: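 Anaesthetized male Sprague–Dawley rats given 3 mg/kg iv bolus (0.3 mg/kg for one compound) in 0.15% NaOH/saline via jugular cannula. Maximal percent change in mean arterial pressure over 5 min after dosing; mean ± SEM, 2–4 animals.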

Rattus norvegicus [8] = organism: Rattus norvegicus; assay: Maximum reduction in plasma insulin in rat; assay type: functional; in short: as §2
Beta-TC6 [9] = assay: Ability to inhibit the release of insulin from the mouse beta-TC6 cell line; assay type: functional, cell-based; in short: as §1
[10] = target: T1, Sulfonylurea receptor 1, Kir6.2 (Homo sapiens, UniProt Q09428+Q14654); assay: Inhibition of [3H]glibenclamide binding to HEK293 cells co-expressing human Sulfonylurea receptor SUR1 and Inward rectifier K+ channel Kir6.2 without ATP; assay type: cell-based
[11] = Half life after oral administration to Sprague-Dawley rats; assay type: ADME, organism-based; conditions: rat, in vivo
In short: (§3)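 Cassette dosing, two compounds per cassette, in Sprague–Dawley rats of about 180 g, n = 2. iv doses 0.5 or 0.89 mg/kg; oral doses 1.89 or 2.0 mg/kg. Vehicle 0.1 M potassium phosphate pH 8.0, or PEG 300 based. Heart-puncture sampling, one rat per point. Plasma levels by LC/MS/MS; noncompartmental analysis.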

[12] = Oral bioavailability in rat (Sprague-Dawley); assay type: ADME, organism-based; conditions: in vivo; for bioavailability: Sprague-Dawley; in short: as §3
[13] = target: T1, Sulfonylurea receptor 1, Kir6.2; assay: Inhibition of [3H]glibenclamide binding to HEK293 cells co-expressing human Sulfonylurea receptor SUR1 and Inward rectifier K+ channel Kir6.2 at high affinity state with 2 mM MgATP; assay type: cell-based
[14] = target: T1, Sulfonylurea receptor 1, Kir6.2; assay: Inhibition of [3H]glibenclamide binding to HEK293 cells co-expressing human Sulfonylurea receptor SUR1 and Inward rectifier K+ channel Kir6.2 at low affinity state with 2 mM MgATP; assay type: cell-based
Beta-TC6 [15] = assay: Maximum inhibition of glucose stimulated insulin release from mouse beta-TC6 cells at 10 uM in vitro.; assay type: functional
Rattus norvegicus [16] = organism: Rattus norvegicus; assay: Effective concentration required for relaxation of rat aorta rings; assay type: functional

T1 sequence (Q14654 whole entry): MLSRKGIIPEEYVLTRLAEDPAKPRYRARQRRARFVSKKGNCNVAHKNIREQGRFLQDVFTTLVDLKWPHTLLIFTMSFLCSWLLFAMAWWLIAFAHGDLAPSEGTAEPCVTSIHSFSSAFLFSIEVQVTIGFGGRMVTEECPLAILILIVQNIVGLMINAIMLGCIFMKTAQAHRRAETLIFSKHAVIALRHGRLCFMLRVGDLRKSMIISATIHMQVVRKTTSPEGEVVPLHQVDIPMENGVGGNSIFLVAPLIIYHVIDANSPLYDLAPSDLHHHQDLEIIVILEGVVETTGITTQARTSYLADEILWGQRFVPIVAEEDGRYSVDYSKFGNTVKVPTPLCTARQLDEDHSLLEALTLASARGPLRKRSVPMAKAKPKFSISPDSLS
T1 sequence (Q09428 whole entry): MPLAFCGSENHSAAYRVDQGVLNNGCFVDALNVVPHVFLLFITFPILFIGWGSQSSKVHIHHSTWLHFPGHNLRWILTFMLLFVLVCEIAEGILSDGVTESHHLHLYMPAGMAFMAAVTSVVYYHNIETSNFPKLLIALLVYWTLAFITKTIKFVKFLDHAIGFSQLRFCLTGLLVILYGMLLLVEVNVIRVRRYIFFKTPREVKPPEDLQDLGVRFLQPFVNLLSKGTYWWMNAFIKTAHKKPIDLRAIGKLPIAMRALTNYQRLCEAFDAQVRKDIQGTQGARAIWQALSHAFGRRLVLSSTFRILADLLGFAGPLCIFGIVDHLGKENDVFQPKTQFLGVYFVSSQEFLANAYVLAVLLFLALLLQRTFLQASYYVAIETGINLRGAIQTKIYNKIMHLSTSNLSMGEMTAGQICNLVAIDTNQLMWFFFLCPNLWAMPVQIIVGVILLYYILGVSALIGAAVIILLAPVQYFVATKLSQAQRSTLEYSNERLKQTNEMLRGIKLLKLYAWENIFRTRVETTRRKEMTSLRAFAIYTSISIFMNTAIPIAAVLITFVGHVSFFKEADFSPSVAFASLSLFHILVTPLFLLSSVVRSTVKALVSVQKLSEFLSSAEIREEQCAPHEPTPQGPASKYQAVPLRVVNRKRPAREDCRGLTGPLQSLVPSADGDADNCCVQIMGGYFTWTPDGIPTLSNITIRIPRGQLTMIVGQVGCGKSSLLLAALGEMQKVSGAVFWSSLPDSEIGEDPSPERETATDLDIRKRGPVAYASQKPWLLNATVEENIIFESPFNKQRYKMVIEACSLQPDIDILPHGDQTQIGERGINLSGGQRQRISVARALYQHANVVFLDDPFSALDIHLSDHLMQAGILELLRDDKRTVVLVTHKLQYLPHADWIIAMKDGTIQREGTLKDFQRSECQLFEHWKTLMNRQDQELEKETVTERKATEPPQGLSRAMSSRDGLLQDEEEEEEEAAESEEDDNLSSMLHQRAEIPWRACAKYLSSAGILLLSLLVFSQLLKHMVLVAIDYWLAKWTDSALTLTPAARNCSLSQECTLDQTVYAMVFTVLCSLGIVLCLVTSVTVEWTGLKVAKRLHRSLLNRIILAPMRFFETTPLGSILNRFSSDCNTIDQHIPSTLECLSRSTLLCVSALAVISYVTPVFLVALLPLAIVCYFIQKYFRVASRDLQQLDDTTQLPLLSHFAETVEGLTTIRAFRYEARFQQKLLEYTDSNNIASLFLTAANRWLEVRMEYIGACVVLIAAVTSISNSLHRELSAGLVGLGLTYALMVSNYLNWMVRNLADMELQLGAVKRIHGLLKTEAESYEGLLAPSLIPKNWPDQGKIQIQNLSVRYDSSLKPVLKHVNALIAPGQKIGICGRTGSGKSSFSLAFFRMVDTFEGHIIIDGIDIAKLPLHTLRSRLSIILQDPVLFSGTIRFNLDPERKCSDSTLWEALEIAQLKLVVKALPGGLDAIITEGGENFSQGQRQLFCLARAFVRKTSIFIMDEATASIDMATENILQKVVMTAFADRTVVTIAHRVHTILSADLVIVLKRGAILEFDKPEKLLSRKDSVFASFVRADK

Row | IC50 (Rattus norvegicus [2]) [µM] | EC50 (Rattus norvegicus [3]) [µM] | EC50 [4] [µM] | EC50 (Rattus norvegicus [6]) [µM] | IC50 (Beta-TC6 [9]) [µM] | IC50 [10] [µM] | half-life [11] [h] | bioavailability [12] [%] | IC50 [13] [µM] | IC50 [14] [µM] | EC50 (Rattus norvegicus [16]) [µM] | F [12] [%] | Structure (SMILES) | Emax (Beta-TC6 [1]) [%] | Reduction (Rattus norvegicus [5]) [%] | Change (Rattus norvegicus [7]) [%] | Reduction (Rattus norvegicus [8]) [%] | Emax at 10 µM (Beta-TC6 [15]) [%]
1 |  |  | 1.3 | 65 | 0.16 |  |  |  |  |  |  |  | CCC(C)NC1=NS(=O)(=O)c2sc(Cl)cc2N1 (stereo unspecified) |  |  |  |  | 74
2 |  |  | 14 | > 300 | 0.56 |  |  |  |  |  |  |  | CC(C)[C@H](C)NC1=NS(=O)(=O)c2sc(Cl)cc2N1 |  |  |  |  | 80
3 |  |  | > 100 | 8 | 0.24 |  |  |  |  |  |  |  | CCC(CC)CNC1=NS(=O)(=O)c2sc(Cl)cc2N1 |  |  |  |  | 38
4 |  |  | 0.3 | 75.3 | 1.01 |  |  |  |  |  |  |  | CC(C)[C@@H](C)NC1=NS(=O)(=O)c2sc(Cl)cc2N1 |  |  |  |  | 62
5 |  |  | 17 | 2 | 0.75 |  |  |  |  |  |  |  | CC(NC1=NS(=O)(=O)c2sc(Cl)cc2N1)C(C)(C)C (racemic) |  |  |  |  | 56
6 |  |  | 41 | 83 | 0.22 |  |  |  |  |  |  |  | CCCC(C)NC1=NS(=O)(=O)c2sc(Cl)cc2N1 (racemic) |  |  |  |  | 56
7 |  |  | 2 | 25.2 | 4.89 |  |  |  |  |  |  |  | CC(C)CCCC(C)NC1=NS(=O)(=O)c2sc(Cl)cc2N1 (racemic) |  |  |  |  | 72
8 |  |  | 0.4 | 2 | 24.9 |  |  |  |  |  |  |  | CCCCCC(C)NC1=NS(=O)(=O)c2sc(Cl)cc2N1 (racemic) |  |  |  |  | 36
9 |  |  |  | 34.8 | 0.17 |  |  |  |  |  |  |  | CC(C)C(C)NC1=NS(=O)(=O)c2sc(Cl)cc2N1 (racemic) |  |  |  |  | 79

More lines, now with the values behind:

Row | Structure (SMILES) | IC50 (Rattus norvegicus [2]) [µM] | EC50 (Rattus norvegicus [3]) [µM] | EC50 [4] [µM] | EC50 (Rattus norvegicus [6]) [µM] | IC50 (Beta-TC6 [9]) [µM] | IC50 [10] [µM] | half-life [11] [h] | bioavailability [12] [%] | IC50 [13] [µM] | IC50 [14] [µM] | EC50 (Rattus norvegicus [16]) [µM] | F [12] [%] | Emax (Beta-TC6 [1]) [%] | Reduction (Rattus norvegicus [5]) [%] | Change (Rattus norvegicus [7]) [%] | Reduction (Rattus norvegicus [8]) [%] | Emax at 10 µM (Beta-TC6 [15]) [%]
10 | O=S1(=O)NC(NC2CCCC2)=Nc2cc(Cl)sc21 | 0.44 | 10.8 | 0.4 | > 300 | 1.15 |  |  |  |  |  |  |  | 67 | 22 | 29 | 99 | 
11 | O=S1(=O)NC(NC2CCC2)=Nc2cc(Cl)sc21 | 0.05 | 38.6 | 1.4 | 27 | 0.49 | 943 | 1.88 | 49 | 0.12 | 146 |  |  | 78 | 100 | 5 | 100 | 
12 | O=S1(=O)NC(NC2CC2)=Nc2cc(Cl)sc21 |  |  | > 30 | 28.2 | 7.38 |  |  |  |  |  |  |  |  |  |  |  | 37
13 | CC1(NC2=NS(=O)(=O)c3sc(Cl)cc3N2)CCC1 | 0.01 | 7.2 | 0.014 | 6.5 | 0.02 | 859 |  |  | 0.003 | 10.8 |  |  | 91 | 76 | -48 | 82 | 
14 | CCCCCCCCNC1=NS(=O)(=O)c2sc(Cl)cc2N1 |  |  | 0.5 | 176 | 1.5 |  |  |  |  |  |  |  |  |  |  |  | 76
15 | CCC(C)(C)NC1=NS(=O)(=O)c2sc(Cl)cc2N1 | 0.02 | 29.4 | 0.2 | 11.8 | 0.03 | 899 | 1.65 | 47 | 0.18 | 375 |  |  | 82 | 77 | -34 | 87 | 
16 | CC1(NC2=NS(=O)(=O)c3sc(Cl)cc3N2)CCCCC1 |  |  | 1 | 1.4 | 5.33 |  |  |  |  |  |  |  |  |  |  |  | 62
17 | CC(C)(C)NC1=NS(=O)(=O)c2sc(Cl)cc2N1 | 0.06 | 60.6 | 0.4 | 169 | 0.17 | 1350 |  |  | 0.23 | 393 |  |  | 77 | 71 | -36 | 85 | 
18 | CC1(NC2=NS(=O)(=O)c3sc(Cl)cc3N2)CCCC1 |  |  | 0.08 | 6.2 | 0.07 |  |  |  |  |  |  |  |  |  |  |  | 79
19 | O=S1(=O)NC(NC2CCCCC2)=Nc2cc(Cl)sc21 |  |  | 8 | 6.8 | 25.6 |  |  |  |  |  |  |  |  |  |  |  | 40
20 | CCC1(NC2=NS(=O)(=O)c3sc(Cl)cc3N2)CCC1 |  |  | 0.1 | 3.3 | 0.02 |  |  |  |  |  |  |  |  |  |  |  | 81
21 | CCCCCCNC1=NS(=O)(=O)c2sc(Cl)cc2N1 |  |  | 0.2 | 0.15 | 7.1 |  |  |  |  |  | 0.15 |  |  |  |  |  | 67
22 | NC1=NS(=O)(=O)c2sc(Cl)cc2N1 |  |  |  | 262 | 21.1 |  |  |  |  |  | 262 |  |  |  |  |  | 27
23 | CC1=Nc2ccc(Cl)cc2S(=O)(=O)N1 [DIAZOXIDE] | 20.3 | 20.8 | 77.4 |  |  |  |  |  |  |  | 12.8 | 154 | 23 | 53 | -26 | 53 | 
24 | CC1(NC2=NS(=O)(=O)c3sc(Cl)cc3N2)CC1 [TIFENAZOXIDE] |  | 14.3 | 0.6 | 119 | 0.15 |  |  |  |  |  |  |  | 69 | 77 | -4 | 85 | 
